Assay results published in the EternaBench riboswitch data.

System: MS2 coat protein
Test: apparent Kd, MS2 coat protein; higher = weaker binding; RNA-MaP array; FMN 200 µM where present
Summary of the method: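 The titrant was SNAP-549-labelled MS2 coat protein, run from 0.7 or 1.5 nM in doubling steps to 3 µM. It was applied to designs transcribed by stalled E. coli RNA polymerase on Illumina sequencing-chip clusters, without ligand first and then with constant ligand, in 100 mM Tris-HCl pH 7.5, 80 mM KCl, 4 mM MgCl2, BSA, DTT, yeast tRNA and Tween-20. The apparent Kd is the median of filtered per-cluster binding-curve fits, with green signal normalised to red-channel RNA signal and control-cluster median Fmax.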

[1] = designed as: OFF switch for flavin mononucleotide, no ligand
[2] = ligand present: flavin mononucleotide, designed as: OFF switch for flavin mononucleotide
[3] = designed as: ON switch for flavin mononucleotide, no ligand
[4] = ligand present: flavin mononucleotide, designed as: ON switch for flavin mononucleotide

Sequence	apparent Kd [1] [nM]	apparent Kd [2] [nM]	apparent Kd [3] [nM]	apparent Kd [4] [nM]
GUAGAGUAAGGAUAUACUGAAUAGGAUAGAAUGGUUAGAAAGUAGAAGGUACAUGAGGAUCACCCAUGUAAUGU	20.3	19.7	–	–
CGUGAAGGCUGGCCGAUAUAGUCGAGAAGGGUCCACAUGAGGAUCACCCAUGUGAGCCUUGGUGGACAGGAUAUCGAUGGCCGU	46.7	15.2	–	–
AACACAACAUGAAACAUGAGGAUCACCCAUGUUGUUUGUAAUCAGGAUAUGAUCUCAAGAAUGAAUUAGAAGGGAUAGGGAGGG	–	–	35.8	47.1
CGAUGACAAAGUCAUCGAUAACGAACAUGAGGAUCACCCAUGUAGGAUAUGCUACUCAAAGAGUAGCAGAAGGACAUGUGUCUU	31.7	154	–	–
GUCAGCUCGUGAGGAUAUACAACACUGCUUCGGCAGUGUAUUAAGAUCACAUGAGGAUCACCCAUGUAGAAGGCACGAGCUGGU	14.7	260	–	–
AAGUUUUUACAAGGAUAUCAAUUUUAUCUUAAUUCAACAUGAGGAUCACCCAUGUAACAAUGGAGUGAGAAGGUGUAAUGGCUU	–	–	617	234
UAAAUCUUGUAAGGAUAUACACGAGAUUCAAGUGUAGAAGGUACUUACAUGAGGAUCACCCAUGUAUACAUGGAUAUUAGAUAU	–	–	142	38.9
GGCUGGCAGCUAGGAUAUGGGCGGUCACAUGAGGAUCACCCAUGUCAACAUCAAAACCAGAUUAACCAGAAGGAGCUGCGGGCU	–	–	51.8	796
GUAGCUAUCGGAGGAUAUUCAUAUCGGAAACGGACAUGAGGAUCACCCAUGUGGCGAAAGCCUUGGGAGAAGGCCGAUAGCUAC	–	–	144	9.42
GCCAGAGAAGGAUAUACGAGGAUCGAGUGGUCACACCUACAACAUGAGGAUCACCCAUGUAGAAGGUUUCGGCU	13.9	16.3	–	–
UUGUUUCGUCAUUAACAUGAGGAUCACCCAUGUAAAGAACCAGAGGAUAUGCAUGUUUGAUUGUAGCAGAAGGCUGAUUGUUGU	–	–	35.8	33.4
AAAAAACAUGAGGAUCACCCAUGUAAGGAUAUGCAAAAAAAAAAAAAAAAAAAAAAAAGCAGAAGGUACAAAAA	34.2	62	–	–
AGAUCCUGAGUCAGGAUAUAGAGGCGGUAGCCUGGCUAGAAGGGACAUGAGGAUCACCCAUGUGGGUUCUUGCC	12.5	17.4	–	–
UUAAUGUGAGGAUAUCAGGUGUGCUAGCGUACUGGUACAUCUGAGAAGGCACAUGAGGAUCACCCAUGUUCCUU	16.4	55.3	–	–
GUGUACAGAGGAUAUACAUAAGCAUGGAAACAUGCUACUUCACAUGAGGAUCACCCAUGUAGAAGGCUGUACAC	14.5	15.4	–	–
UGCGGUAGAGGAUAUACGUAGAACUAGGUUCAUGUAAAACUACAUGAGGAUCACCCAUGUAGAAGGCUAUCGCU	17	22.4	–	–
AGUGUGUGGCAGGAUAUGCUGUUGAUUGGUGAAGCAGAAGGGUCUACAUGAGGAUCACCCAUGUAAGCGGUUGA	53.1	225	–	–
UGGUACUAGGGAGGAUAUGGAAAGAUACAUGAGGAUCACCCAUGUUUAAGAAUGCCGAGAGGCAACUAGAAGGCCCUAGUACCU	–	–	11.1	5.29
UUUAUAUAGUAAGGAUAUGUAUUAUUUUUUUCAACAGAAGGUACUGACAUGAGGAUCACCCAUGUUUUAGUGUGGGCAUGUAGU	384	450	–	–

Sequence	apparent Kd [1] [nM]	apparent Kd [2] [nM]	apparent Kd [3] [nM]	apparent Kd [4] [nM]
AUACACUUAGUGAGGAUAUCGUUUUCUUUACGGAUCGAGAAGGCACAUGAGGAUCACCCAUGUUUGACGUGAAU	21.4	68.9	–	–
GCAUGUUAUGUCAGGAUAUACCUAUGGAUACAUAGGUAGAAGGGACAUGAGGAUCACCCAUGUCCUAACCAUGC	11.8	15.1	–	–
GUCGUGUGAGGAUAUGAUUUUUCGGCGGGAUUGCGACUGCUUCAGAAGGCACAUGAGGAUCACCCAUGUUUGUC	10.6	21.2	–	–
CCGCAUAAGCAGGAUAUCGUAUCGGAUACGAUACGAGAAGGGUUUACAUGAGGAUCACCCAUGUUCCUUAGCGG	29.7	48.1	–	–
AGAAACUACGAGAAGGACAUAUGGUUCUUCAGAUACAUGAGGAUCACCCAUGUAGGAUAUCGUAGUUUCAGGAUCGUGAGAUCA	6.51	9.68	–	–
GUGUUACAUGAGGAUCACCCAUGUUGUUGUAGAUAAGGAUAUAUGGGAACGAGAGAAAUAAUAGAAGGUAUUAGGC	–	–	71.2	67.7
GUCCCACAUGAGGAUCACCCAUGUGAGGAUAUGGAUUCGCUGGCCGUAGCCAGUGGAUCCAGAAGGCGCAUGAU	19.6	26.5	–	–
CCACCAAUCGAGAAGGGCCCAUGUGCUACAUCGGCAGGAUAUCGACAUGAGGAUCACCCAUGUUGGCGAUCCUUUUUGGCGGAC	176	35.9	–	–
GCAUCGUCGACUGAUAAUGAGCCUAGAAGGCGGACAUGAGGAUCACCCAUGUCUGAUCCUCGGCCCGAGGAUAUAGGUUAAUGA	12.1	8.65	–	–
GGAGCCGACACUGAGGAUAUUCAUAUUAAAACAUGAGGAUCACCCAUGUAGGCCAGAAGGCCUUGGGAGAAGGCAGGCCGGCUCG	–	–	377	26.5
UUGAACAUAGGAUAUAGUUGUUUGUACAUGAGGAUCACCCAUGUUAUGUAUGUUUUGUUUCUAGAAGGAUGUUGAU	37.7	32.3	–	–
GAGUUGAAGUUAGGAUAUUGGAUAGGGACGGAAUAAGAAGGAGCAAGACAUGAGGAUCACCCAUGUGUAGAAGAAGAGAUCCUC	352	227	–	–
GACAUACAUGAGGAUCACCCAUGUUCAGAAGGGCAAGGAUAUGUGUGGAAACCAUACUAUACAGAAGGUGUCUGUC	–	–	34.7	20.3
UAGAAGUCAGGAUAUGCAUGGCGGGACUUGCGUCGUGGCGUGCAGAAGGGACAUGAGGAUCACCCAUGUAAAGU	51.5	55.5	–	–
GUCGGAAACGACAAUGAUAGGACUGAGGAUAUACGUAUAAAUAUCCUCACAUGAGGAUCACCCAUGUAGAAGGCAGUCCUAUCU	13.2	167	–	–
UUAUUGGGACAGAAGGGCAUUUACAUGAGGAUCACCCAUGUUCAUCAUUGCAGGAUAUGUAUUACAUGAGGAUCAUCUAUGUUA	–	–	259	36.9
AGAUAGGAUGCAGGAUAUCUAUCUUGAAUGAGGAGAGAAGGGCAAGUAGAUAGAUAAGCCUCAUGACAUGAGGAUCACCCAUGU	14.1	12.9	–	–
CUUUUGUGAGGAUAUCAGUAGUAAAUAAAUAAUAUUACUACUGAGAAGGCACAUGAGGAUCACCCAUGUUCCUC	42.6	253	–	–
GUAAACGAUCAGGAUAUAUCAAAUAAUAGCUUGAUAGAAGGGAUCACAUGAGGAUCACCCAUGUGAUCUUCUUU	13.6	14.8	–	–

Sequence	apparent Kd [1] [nM]	apparent Kd [2] [nM]	apparent Kd [3] [nM]	apparent Kd [4] [nM]
AUGUACCGGUGAGGAUAUUUUUAAUAGAACUUUAUGAUAUACAUGAGGAUCACCCAUGUUACUUUAAAGAAGGCAUCGGAUUAA	17.7	14.2	–	–
AACGCACGAGAUGGCUGGGAUACUAAGGAUAUGACAUGAGGAUCACCCAUGUACGCGAUCCAUGGUCAGAAGGUAGUAAUUCGC	37	91.2	–	–
CCGGAAGUACAGGAUAUCGUAUCGGAUACGAUACGAGAAGGGUAUACAUGAGGAUCACCCAUGUGUCCUACCGG	29.3	31.5	–	–
CUUUUGUGAGGAUAUCAGUAGUAUAUAAAUAAAAUUACUACUGAGAAGGCACAUGAGGAUCACCCAUGUUCCUC	39.2	164	–	–
CUCAAGUGAGGAUAUCAGUAGUAAAAAAAUAAAAUUACUACUGAGAAGGCACAUGAGGAUCACCCAUGUGACUU	26.5	23.5	–	–
AAAAUGGUCUAGGAUAUGACAAAUCUGAGCACGUCAGAAGGAGACACAUGAGGAUCACCCAUGUGGGUGCGAAA	36.1	189	–	–
GCUAGUCAUGUCAGGAUAUGCAGUUCCUUGGAACUGCAGAAGGGACAUGAGGAUCACCCAUGUGCCUAGCUAGC	41.1	357	–	–
GCCAUCGCAUGAGGAUAUGCUCGGGUUUCCCGAGCAGAAGGCAUGUCAUAAGACAUGAGGAUCACCCAUGUAGUUAAGAUGGCA	–	–	813	35.9
CCACGUCACAUGAACAUGAGGAUCACCCAUGUAAAUUCUCAUGAGGAUAUGGAUCCUAAUUGGAUCCAGAAGGCGUGGACGUGG	–	–	1070	461
UUGAAGUCAUCAGGAUAUAGUAUUAAAGACAUUUAUUUUUUCAUACAUGAGGAUCACCCAUGUCGCUAGAAGGGAUUAUAGAUU	51.8	49.2	–	–
UGGUACUAGGGAGGAUAUGGGAAGAUACAUGAGGAUCACCCAUGUUUAAGAAUGCCGAGAGGCAACUAGAAGGCCCUAGUCCCU	–	–	317	19.1
AGGCGAGUAGGAUAUGCAUAUUUACAGGAAAGCUGGAUGGUACAUGAGGAUCACCCAUGUAGAAGGGCUCUGAA	18.7	20.7	–	–
AAGCGAAAGCUAAAAUAUCUAUCAGAGGAUAUUUAUGAUACAUGAGGAUCACCCAUGUGGCACUGGGAGAAGGCUGAUAGAUAA	–	–	11.6	6.15
UCAUCAACGGGCGGGUCGGUUGGACAUGAGGAUCACCCAUGUAGAAGGACCGGUGGGCUCCGGCGGUAGGAUAUACAUUUGGUG	8.14	13.3	–	–
GAAAAACAUGAGGAUCACCCAUGUAAAAAAAUGGGAGGAUAUACAAAGACGAAAGUCAAAGUAGAAGGCCUGAAAG	–	–	54.9	20.7
GAUAGGACAGAGAAGGACGUAGCUAGAGAUACUAGCAUAAAGUCUUCAACAUGAGGAUCACCCAUGUAGGAUAUCUGUCCUAUC	6.43	6.64	–	–
GUUUAGUGAGGAUAUGUGGCAUCGCCCGAGCGCGGUCGGCUACAGAAGGCACAUGAGGAUCACCCAUGUUUCUC	38.6	585	–	–
CGCCGACAUGAGGAUCACCCAUGUCACAUCUGGUCAGGAUAUGGUAUGAUUUGGCUAUUGCCAGAAGGGACCUCAG	–	–	48.9	28
